Measurements: the EternaBench riboswitch data

System: MS2 coat protein
Assay: apparent Kd, MS2 coat protein; higher = weaker binding; RNA-MaP array; FMN 200 µM where present
Outline: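 The apparent Kd is reported as the median of filtered per-cluster binding-curve fits. To get these curves, designs transcribed by stalled E. coli RNA polymerase on Illumina sequencing-chip clusters were titrated with SNAP-549-labelled MS2 coat protein from 0.7 or 1.5 nM, doubling to 3 µM. Titrations were run without and then with constant ligand in 100 mM Tris-HCl pH 7.5, 80 mM KCl, 4 mM MgCl2, BSA, DTT, yeast tRNA and Tween-20, and green signal was normalised to red-channel RNA signal and control-cluster median Fmax.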

[1] = designed as: OFF switch for flavin mononucleotide, no ligand
[2] = ligand present: flavin mononucleotide, designed as: OFF switch for flavin mononucleotide
[3] = designed as: ON switch for flavin mononucleotide, no ligand
[4] = ligand present: flavin mononucleotide, designed as: ON switch for flavin mononucleotide

Sequence	apparent Kd [1]	apparent Kd [2]	apparent Kd [3]	apparent Kd [4]
AUUGUUAAGUUAGGAUAUAGUAAAAUGAUUUAGUUAGAAGGAGCUCACAUGAGGAUCACCCAUGUAAGAGGAUCACCCAUGUAU	24.9 nM	18.3 nM	–	–
UUUAUUAAACAAGGAUAUCAUUUGUGUACAAGUUUUACAUGAGGAUCACCCAUGUUAAAUGGUUUUGAGAAGGUGUUUAGAAUU	–	–	34.2 nM	25.2 nM
ACAGUAAACGAAGGAUAUGGUUACAUGAGGAUCACCCAUGUAAUGGUUGUGAUAUUGAUUAAGUUCCAGAAGGUCGUAUACUUA	190 nM	272 nM	–	–
GGUACGUCCACAGGAUAUGCGAAACAAGAAACCGCAGAAGGGUGAGGCGUCAGGACCCUGGACAUGAGGAUCACCCAUGUGCGU	–	–	113 nM	15.4 nM
AAAGUUUAAGCAGGAUAUCGACCAUUCCUUGAUGCUUCAUUGGUGCACAUGAGGAUCACCCAUGUCGAGAAGGGCUAUGAAGCU	15.6 nM	47.4 nM	–	–
AGAGUGUGAGGAUAUAUGGUAAAAGUGAAGAGAGAGGAGGAGUAGAAGGUACAUGAGGAUCACCCAUGUUUGGA	42.8 nM	36.7 nM	–	–
GGCUGGUGACAGCAUCCAUCAAAACAUGAGGAUCACCCAUGUAGAAGGCUGUACGGUUACCGUACAGAGGAUAUACAAUGAUGA	14.5 nM	24.2 nM	–	–
ACUGGUCGAGGAUAUACAUGAGGAUCACCCAUGUGAUUAGCAGUCCUCGGACUGCAAUGUAGAAGGCGACCAGU	370 nM	842 nM	–	–
GGUGCCAUGUAGAAGGCAGAUCUGAUUCAGAUCUGAGGAUAUACAUGAGGAUCACCCAUGUAAAGGCACCGCACGAGAGUGCAA	6.51 nM	8.81 nM	–	–
GGGUACAUCGGAGGAUAUCAUGUAAAUACAUGAGGAUCACCCAUGUCGAUGGAGACAUCGGAGAUUGAGAAGGCCGAUAUACCG	–	–	139 nM	9.34 nM
CUGGUUGUCGAGGAUAUGUCCCGGCUCGCUGUCGCAGAAGGCGACACAUGAGGAUCACCCAUGUCGGUUCGCGU	34.6 nM	30.5 nM	–	–
UCUAUGUAGAUUCGUCAAUACAGUUAGGAUAUGAGAUACAUGAGGAUCACCCAUGUGCAUGUGGAUUAGAAGGAACAAUUAACU	93.4 nM	69.8 nM	–	–
CGGCGGAAAGGAUAUGCAUUAAUAUCAAAAUGUGGGCCACGACAUGAGGAUCACCCAUGUAGAAGGUUCAGCCG	16 nM	14.3 nM	–	–
UGCGUACAAGCAGACAUGAGGAUCACCCAUGUGGUCUCAUGCGAGGAUAUCGGGAAGGAGGAUUCCGAGAAGGUGCGGUGAGCC	–	–	157 nM	39.6 nM
AGAUGUACCUAGGAUAUCCGUCUUAUUGGACUAGGAGAAGGAGGUACAUGAGGAUCACCCAUGUAUGACUCCUG	11.5 nM	14 nM	–	–
ACGCUUUGGGAGAAGGUACUUUAAAAUAUUUCCACAUGAGGAUCACCCAUGUAAGGAUAUCCCAUCGUUAAAUAUUAUACAGCA	8.91 nM	6.88 nM	–	–
UACAUGAGGAUCACCCAUGUUUUGUCGUGUAUGGUAUUUAUCUAGGAUAUCAAUGAAUUUAUUUAUGAGAAGGAGAAUAUUAAU	40 nM	37.5 nM	–	–
GUAGCAUUGAGAGGAUAUCCAUACCGGAAACGGACAUGAGGAUCACCCAUGUGGCGAAAGCCAUGGGAGAAGGCUCUAUGCUAC	–	–	10.2 nM	5.44 nM
GGUGCGUUUGUGAGGAUAUGCUGGUCCUUGGAUCCGCAGAAGGCACAUGAGGAUCACCCAUGUGGUGUCGUACC	289 nM	40.3 nM	–	–
GAGGACUGAUAAUAAUGUAGAAAUACAUGAGGAUCACCCAUGUAGGAUAUCGUCAGGAAUACUGACGAGAAGGACAUACAGUCC	16 nM	23.2 nM	–	–
ACGUUUUAUGCAGGAUAUUGACUUAUAUUUAAACAAGAAGGGCAAUACAUGAGGAUCACCCAUGUUAUCAUGGUAUUUAAGUUC	82.2 nM	53.9 nM	–	–

Sequence	apparent Kd [1]	apparent Kd [2]	apparent Kd [3]	apparent Kd [4]
UUAUUGUGAGGAUAUCCAAUAUAUGACAUGAGGAUCACCCAUGUUUCCACUCGUACCUCCGGAGAAGGCACUUAUU	32.7 nM	29.4 nM	–	–
CAGCACAUGAGGAUCACCCAUGUGCAUCCAUCAUGUGCCGUGCAGGAUAUAGACCGCCGUCCAGUCUAGAAGGGCACCGAUGAC	159 nM	75.1 nM	–	–
GUCAGCUCGUGAGGAUAUACAUGUGCUGGAGACAGCACUAUUAUGUUCACAUGAGGAUCACCCAUGUAGAAGGCACGAGCUGAU	16.8 nM	20.9 nM	–	–
AAUGAGCUAGGAUAUACAUGAGGAUCACCCAUGUAAAAUAGGUCAUGGAGGAACCACUGUAGAAGGAGCAGGGC	45.4 nM	72.1 nM	–	–
CCGAAUGUCACAGGAUAUGGUCCGGGCACGCGACCAGAAGGGUGAUCUCACAUGAGGAUCACCCAUGUGCAGUUGUUAAGCUGC	–	–	23.8 nM	106 nM
AGGACGGGUAAGAAGGCGUUCUCACAUGAGGAUCACCCAUGUCGAAGGAUGAGGAUAUUGGCCGAGGGUGGCGUUUUGUGACGA	–	–	30.9 nM	9.35 nM
UUUGUUUUGCAAGGAUAUGUUUAAUUUUAUUUUCCUUACACAUGAGGAUCACCCAUGUUAUACUUACAGAAGGUGCGUAAUUUG	158 nM	151 nM	–	–
CGCUCAGAGAACGAUACGAAUAGACAUGAGGAUCACCCAUGUAGAAGGACAACGGAAUAAACGUUGUAGGAUAUACAUUUAGCG	24.6 nM	52.6 nM	–	–
UAUUGAGCAGGAUAUUAACGGGUUUACAUGAGGAUCACCCAUGUGGUCCCGUGUUAGCUAUAAGAAGGGCUGAUGA	35.5 nM	120 nM	–	–
AUCAGCUCGUCAGGAUAUACGUAAUGGUAAGAUCACAUGAGGAUCACCCAUGUAGAAGGGACGAGCUGAUAAGCACGAAAGUGC	192 nM	676 nM	–	–
CAUGUCUGAGGAUAUCGUUAUUUGUACAUGAGGAUCACCCAUGUCCUAUUUAUUAUAUUUCGAGAAGGCAGUGUAU	16.9 nM	18.2 nM	–	–
GUAAAACAUGAGGAUCACCCAUGUCAACAAAGUCGAGGAUAUGGGCAAAUAAAAUAAGAACCAGAAGGCGAAUAAG	–	–	161 nM	42.6 nM
AAUUUACAGACAGGAUAUACAUGAGGAUCACCCAUGUAAUCAUAUGAUAUUUUUUUUGUAUGAGUGUAGAAGGGUCAAAUAAAA	13.5 nM	10.6 nM	–	–
GUAGCUAUCGGAGGAUAUUCAUAGCCGAAAGGCACAUGAGGAUCACCCAUGUGCGGAAACGCUUGGGAGAAGGCCGAUAGCUAC	–	–	25 nM	15.1 nM
CGCGCUUUAGGAUAUGCGUGAUGUCGUCGGCGUUGUGGUUCACAUGAGGAUCACCCAUGUAGAAGGGAGGUGUG	205 nM	175 nM	–	–
UGACAUAUAUAGAAGGGUAGUAGGGUUUUACAUGAGGAUCACCCAUGUAUUAUAGGAUAUGUGUAAAGUUAUUAUUAAAGUAAA	22.5 nM	17.2 nM	–	–
GCGAUUUUGUAAGGAUAUACACGAGUUUUAAGUGUAGAAGGUACUUACAUGAGGAUCACCCAUGUAUAAAUGUAUAAUGGUCGC	–	–	12.4 nM	9.82 nM
CCGGUAUAGGAGGAUAUAGGAGUCGAUAGACACCUAGAAGGCCUGACAUGAGGAUCACCCAUGUGUCCUUCCGG	19.6 nM	55.8 nM	–	–
GGUGGACAUGAGGAUCACCCAUGUGAGGAUAUCGGCCGGCUAGUGGCGGCUGGCUUCACGAGAAGGCGCAUAGU	85.8 nM	107 nM	–	–
CAUUAUGUUGAGGAUAUGCACCGGCUCACUGACGCAGAAGGCGACACAUGAGGAUCACCCAUGUCAGUUCGCGA	15.5 nM	15.8 nM	–	–
UUACUAUUGCAGAAGGCUCAAUAAUAUAUAAAGGGAGGAUAUGCAACAUGAGGAUCACCCAUGUUUCACCCAUAUGAGGAUCAC	9.51 nM	13 nM	–	–
